Calls of active or inactive are those of the source. The calls are words filed in the database; no cut-off is given here.
Legend:
A549 [1] = experiment: (§1) Cytotoxicity against human A549 cells harboring KRAS mutant assessed as increase in apoptotic cells after 72 hrs by crystal violet staining based assay; format: functional, cell-based
How it was run: (§2)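 Cells exposed 72 h to compound or DMSO vehicle, either at 1 and 10 μM or over 0.033–10 μM dose series. Surviving cells then stained with crystal violet and absorbance read at 562 nm. Effect expressed as % dead/apoptotic cells relative to DMSO, average of triplicates; dose curves n=6, run twice, mean ± SD, giving EC50.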

[2] = Cytotoxicity against human A549 cells harboring KRAS mutant assessed as apoptotic cells at 10 uM after 72 hrs by crystal violet staining based assay; format: functional; how it was run: as §2
[3] = as §1; format: functional, cell-based; details: A549, 72 h; how it was run: as §2
A549 [4] = experiment: Cytotoxicity against human A549 cells harboring KRAS mutant assessed as increase in apoptotic cells at 1 uM after 72 hrs by crystal violet staining based assay; format: functional, cell-based; how it was run: as §2
[5] = Cell cycle arrest in human PC3 cells assessed as blockage of G1 phase at 1 uM after 24 hrs by propidium iodide staining based flow cytometry; format: functional; details: PC-3
How it was run: (§3)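 Serum-starved 24 h to block in G1/G0, then returned to FBS-containing medium with test agent at 1 μM for a further 24 h. 0.5 × 10^6 treated cells stained with propidium iodide and analysed by flow cytometry, gating G1, S, G2/M plus apoptotic and necrotic populations. n=4–5 repeats.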

[6] = Cell cycle arrest in human PC3 cells assessed as inhibition of S phase at 1 uM after 24 hrs by propidium iodide staining based flow cytometry; format: functional; details: PC-3; how it was run: as §3
PC-3 = experiment: Induction of apoptosis in human PC3 cells after 72 hrs by crystal violet staining based assay; format: functional, cell-based; how it was run: as §2
HPAC = experiment: Induction of apoptosis in human HPAC CRL2119 cells after 72 hrs by crystal violet staining based assay; format: functional, cell-based; how it was run: as §2
Panc02 = experiment: Induction of apoptosis in mouse Panc02 cells after 72 hrs by crystal violet staining based assay; format: functional, cell-based; how it was run: as §2
A549 [7] = experiment: Ratio of EC50 for human PC3 cells to EC50 for human A549 cells harboring KRAS mutant; format: functional
How it was run: (§4)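 Ratio computed from EC50 values obtained by 72 h crystal violet survival assays (absorbance 562 nm) in each cell line, divided by the A549 EC50.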

A549 [8] = experiment: Ratio of EC50 for mouse Panc02 cells to EC50 for human A549 cells harboring KRAS mutant; format: functional; how it was run: as §4
A549 [9] = experiment: Ratio of EC50 for human HPAC CRL2119 cells to EC50 for human A549 cells harboring KRAS mutant; format: functional; how it was run: as §4
A549 [10] = experiment: Induction of apoptosis in human A549 cells harboring KRAS mutant assessed as blockage of G2/M transition phase at 1 uM after 24 hrs by propidium iodide staining based flow cytometry; format: functional, cell-based; how it was run: as §3
[11] = Cytotoxicity against human PC3 cells assessed as cell death at 1 uM after 72 hrs by crystal violet staining based assay; format: functional, PC-3
How it was run: (§5)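 Cells treated with compound or DMSO vehicle for 72 h at 0.033–10 uM, then stained with crystal violet; absorbance at 562 nm taken as live cell number. Cell death read at 1 uM relative to DMSO controls. n=6, performed twice; mean ± SD.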

[12] = Cytotoxicity against human HPAC CRL2119 cells assessed as cell death at 1 uM after 72 hrs by crystal violet staining based assay; format: functional; how it was run: as §5
[13] = Cytotoxicity against mouse Panc02 cells assessed as cell death at 1 uM after 72 hrs by crystal violet staining based assay; format: functional; how it was run: as §5
[14] = Cytotoxicity against human A549 cells harboring KRAS mutant assessed as cell death at 1 uM after 72 hrs by crystal violet staining based assay; format: functional; how it was run: as §5
[15] = Cytotoxicity against NHBE cells assessed as decrease in cell viability at 0.01 to 10 uM after 72 hrs by crystal violet staining based assay; format: toxicity; details: human; how it was run: as §2
[16] = Therapeutic index, ratio of EC50 for NHBE cells to EC50 for human A549 cells harboring KRAS mutant; format: cell-based; details: NHBE cells versus A549 cells harboring KRAS mutant, read-out: Ratio EC50; how it was run: as §4
[17] = Effect on cell cycle in NHBE cells at 1 uM after 24 hrs by propidium iodide staining based flow cytometry; details: human; how it was run: as §3
A549 [18] = experiment: Suppression of cyclin A2 level in human A549 cells harboring KRAS mutant at 1 uM after 8 to 48 hrs by Western blot analysis; format: functional, cell-based
How it was run: (§6)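 A549 cells given serum-containing medium with DMSO or 1 μM compound for 8, 24 or 48 h. Lysates immunoblotted for cyclin A2, cyclin B1, phospho-Rb, total Rb and phospho-STMN1. Two independent experiments.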

[19] = biological target: T1, Retinoblastoma-associated protein (Homo sapiens) (UniProt P06400); experiment: Inhibition of phosphorylated retinoblastoma protein level in human A549 cells harboring KRAS mutant at 1 uM after 8 to 48 hrs by Western blot analysis; format: cell-based; how it was run: as §6
T1 sequence (whole entry): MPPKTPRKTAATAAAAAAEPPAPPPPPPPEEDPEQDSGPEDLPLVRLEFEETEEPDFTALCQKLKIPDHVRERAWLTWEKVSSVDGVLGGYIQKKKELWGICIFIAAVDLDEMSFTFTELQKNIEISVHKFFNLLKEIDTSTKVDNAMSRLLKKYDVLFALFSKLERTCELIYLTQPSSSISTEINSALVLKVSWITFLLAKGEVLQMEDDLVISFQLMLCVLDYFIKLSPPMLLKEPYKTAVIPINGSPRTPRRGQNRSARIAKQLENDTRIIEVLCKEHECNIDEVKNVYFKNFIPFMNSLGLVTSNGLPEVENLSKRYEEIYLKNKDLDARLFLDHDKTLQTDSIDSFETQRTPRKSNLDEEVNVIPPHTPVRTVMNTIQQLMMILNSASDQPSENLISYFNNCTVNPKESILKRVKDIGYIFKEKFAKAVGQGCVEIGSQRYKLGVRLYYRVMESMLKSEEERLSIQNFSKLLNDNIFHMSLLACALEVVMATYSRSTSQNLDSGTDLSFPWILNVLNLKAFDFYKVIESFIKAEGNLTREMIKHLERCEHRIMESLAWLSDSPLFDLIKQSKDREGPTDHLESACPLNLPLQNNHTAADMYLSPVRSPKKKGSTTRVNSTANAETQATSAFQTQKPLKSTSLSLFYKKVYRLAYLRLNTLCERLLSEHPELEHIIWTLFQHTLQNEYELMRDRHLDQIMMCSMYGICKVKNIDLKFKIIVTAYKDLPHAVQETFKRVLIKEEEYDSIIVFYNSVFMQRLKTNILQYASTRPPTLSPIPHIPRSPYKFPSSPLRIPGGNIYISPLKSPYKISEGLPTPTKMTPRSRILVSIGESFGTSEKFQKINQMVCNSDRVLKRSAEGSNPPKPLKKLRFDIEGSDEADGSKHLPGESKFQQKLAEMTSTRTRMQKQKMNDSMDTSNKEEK

Stathmin (Homo sapiens) = biological target: T2, Stathmin (Homo sapiens) (UniProt P16949); experiment: Increase in STMN1 phosphorylation in human A549 cells harboring KRAS mutant at 1 uM after 8 hrs by Western blot analysis; format: cell-based; how it was run: as §6
T2 sequence (whole entry): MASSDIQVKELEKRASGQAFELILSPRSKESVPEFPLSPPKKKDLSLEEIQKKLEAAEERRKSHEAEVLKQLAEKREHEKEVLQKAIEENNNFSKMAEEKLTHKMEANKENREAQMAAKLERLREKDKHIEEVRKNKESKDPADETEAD

Row | SMILES | Activity (A549 [1]) | EC50 [3] | Activity (A549 [4]) | also measured
1 | Cn1ccc2ccc(/C=C3\CCc4ccc(Br)cc4C3=O)cc21 | Dose-dependent effect |  |  | Activity [2]: 26%
2 | O=C1/C(=C/c2ccc3[nH]ccc3c2)CCc2ccc(F)cc21 | Dose-dependent effect | 270 nM | Active | 
3 | COc1cc2c(cc1OC)C(=O)/C(=C/c1ccc3c(ccn3C)c1)CC2 | Dose-dependent effect |  |  | 
4 | COc1ccc2c(c1)C(=O)/C(=C/c1ccc3c(ccn3C)c1)CC2 | Dose-dependent effect | 3000 nM | Active | 
5 | CC(C)(C)OC(=O)n1ccc2cc(/C=C3\CCc4ccc(F)cc4C3=O)ccc21 | Dose-dependent effect |  |  | 
6 | Cn1ccc2cc(/C=C3\CCc4ccccc4C3=O)ccc21 | Dose-dependent effect | 470 nM | Active | 
7 | COc1ccc2c(c1)C(=O)/C(=C/c1ccc3ccn(C)c3c1)CC2 | Dose-dependent effect | 5800 nM | Active | 
8 | Cn1ccc2ccc(/C=C3\CCc4ccccc4C3=O)cc21 | Dose-dependent effect | 470 nM | Active | 
9 | CC(C)(C)OC(=O)n1ccc2cc(/C=C3\CCc4ccccc4C3=O)ccc21 | Dose-dependent effect |  |  | 
10 | CCn1ccc2cc(/C=C3\CCc4ccc(OC)cc4C3=O)ccc21 | Dose-dependent effect | 3000 nM | Active | 
11 | O=C1/C(=C/c2ccc3[nH]ccc3c2)CCc2ccccc21 | Dose-dependent effect | 1130 nM | Active | 
12 | CC(=O)n1ccc2cc(/C=C3\CCc4ccc(F)cc4C3=O)ccc21 | Dose-dependent effect |  |  | Activity [2]: 28%
13 | CCn1ccc2cc(/C=C3\CCc4ccc(Br)cc4C3=O)ccc21 | Dose-dependent effect |  |  | 
14 | COc1cc(/C=C2\CCc3ccc(F)cc3C2=O)cc(OC)c1OC |  |  |  | Activity [5]: Active; inhibition [6]: Active
15 | Cn1ccc2cc(/C=C3\CCc4ccc(F)cc4C3=O)ccc21 | Dose-dependent effect | 200 nM | Active | 
16 | CCn1ccc2cc(/C=C3\CCc4ccc(F)cc4C3=O)ccc21 | Dose-dependent effect | 110 nM | Active | Activity (PC-3): Dose-dependent effect; EC50 (PC-3; PC-3, 72 h): 450 nM; Activity (HPAC): Dose-dependent effect; EC50 (HPAC): 310 nM; Activity (Panc02): Dose-dependent effect; EC50 (Panc02; Panc02, 72 h): 590 nM; Ratio EC50 (A549 [7]): >4; Ratio EC50 (A549 [8]): >4; Ratio EC50 (A549 [9]): 2.8
17 | COc1cc2c(cc1OC)C(=O)/C(=C/c1ccc3ccn(C)c3c1)CC2 | Dose-dependent effect | 10000 nM | Active | 
18 | CCn1ccc2cc(/C=C3\CCc4ccccc4C3=O)ccc21 | Dose-dependent effect | 460 nM | Active | 
19 | Cn1ccc2cc(/C=C3\CCc4ccc(Br)cc4C3=O)ccc21 | Dose-dependent effect |  |  | Activity [2]: 21%
20 | O=C1/C(=C/c2ccc3c(ccn3Cc3ccccc3)c2)CCc2ccc(F)cc21 | Dose-dependent effect |  |  | 
21 | COc1ccc2c(c1)C(=O)/C(=C/c1ccc3[nH]ccc3c1)CC2 | Dose-dependent effect | 550 nM | Active | Activity (A549 [10]): Active; Activity [11]: <40%; Activity [12]: <40%; Activity [13]: <40%; Activity [14]: 80%; Activity [15]: Non-Toxic; selectivity ratio [16]: > 18; Activity [17]: Non-Toxic; Activity (A549 [18]): Active; inhibition [19]: Active; Activity (Stathmin (Homo sapiens)): Active
22 | CCn1ccc2cc(/C=C3\CCc4cc(OC)c(OC)cc4C3=O)ccc21 | Dose-dependent effect |  |  | Activity [2]: 19%
23 | O=C1/C(=C/c2ccc3[nH]ccc3c2)CCc2ccc(Br)cc21 | Dose-dependent effect |  |  | Activity [2]: 16%

Reference: ChEMBL document CHEMBL3868602, “Novel synthetic chalcones induce apoptosis in the A549 non-small cell lung cancer cells harboring a KRAS mutation” (Bioorg Med Chem Lett, 2016)
